Results from ChEMBL document CHEMBL1140341, “Synthesis and radioligand binding studies of C-5- and C-8-substituted 1-(3,4-dimethoxybenzyl)-2,2-dimethyl-1,2,3,4-tetrahydroisoquinoliniums as SK channel blockers related to N-methyl-laudanosine and N-methyl-noscapine” (J Med Chem, 2005).

Assays:
[1] = target: Small conductance calcium-activated potassium channel (Rattus norvegicus) (UniProt P70604+P70606+P70605); assay: Displacement of [125I]apamin from calcium-activated potassium (SK) channels of rat cortex at 10 uM
Procedure, shortened: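 Rat cortical synaptosomes (0.2 mg protein/mL) in 10 mM Tris-HCl pH 7.5 with 5.4 mM KCl and 0.1% BSA. Incubated 1 h at 0 °C with about 10 pM 125I-apamin and 10 μM drug. Filtered on polyethylenimine-coated GF/C filters, washed twice, counted by scintillation. Nonspecific binding defined with 0.1 μM unlabeled apamin; filter binding without synaptosomes subtracted.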

[2] = target: Small conductance calcium-activated potassium channel (Rattus norvegicus, UniProt P70604+P70606+P70605); assay: Inhibition of [125I]apamin binding to calcium-activated potassium (SK) channel of rat cortex
Procedure, shortened: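 Cortical synaptosomes (0.2 mg protein/mL), Tris-HCl 10 mM pH 7.5 buffer with 5.4 mM KCl and 0.1% BSA. 1 h at 0 °C with ±10 pM 125I-apamin and nine drug concentrations (10-4–10-7 M); run for drugs displacing at least 20% at 10 μM. Polyethylenimine-coated GF/C filtration, scintillation counting. Nonspecific binding with 0.1 μM apamin; curve-fitted.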

Structure (SMILES)	Displacement [1] [%]	IC50 [2] [µM]	Ki [2] [µM]
COc1ccc(CC2c3c(cccc3OC)CCN2C)cc1OC (stereo not given)	1	–	–
COc1ccc(CC2c3cccc(Cl)c3CCN2C)cc1OC (stereo not given)	8	–	–
COc1ccc(CC2c3sc(C)cc3CC[N+]2(C)C)cc1OC (stereo not given)	18	–	–
COc1ccc(CC2c3c(cccc3C(C)C)CC[N+]2(C)C)cc1OC.[I-] (stereo not given)	55	8.6	1.6
COc1ccc(CC2c3c(cccc3OC)CC[N+]2(C)C)cc1OC (stereo not given)	9	–	–
COc1ccc(CC2c3c(Cl)cccc3CC[N+]2(C)C)cc1OC.[I-] (stereo not given)	23	50	9.3
COc1ccc2c(c1OC)C(=O)OC2C1c2c(cc3c(c2OC)OCO3)CC[N+]1(C)C.[I-] (stereo not given)	27	14.1	3.6
COc1ccc(CC2c3c(cccc3C(C)C)CCN2C)cc1OC (stereo not given)	10	–	–
COc1ccc(C[C@H]2c3cc(OC)c(OC)cc3CC[N+]2(C)C)cc1OC.[I-] [LAUDANOSINE METHIODIDE]	57	8.7	1.6
CCc1cccc2c1C(Cc1ccc(OC)c(OC)c1)[N+](C)(C)CC2.[I-] (stereo not given)	44	13.6	2.6
COc1ccc(CC2c3c(Br)cccc3CC[N+]2(C)C)cc1OC.[I-] (stereo not given)	26	35.2	6.8
COc1ccc(CC2c3sccc3CC[N+]2(C)C)cc1OC (stereo not given)	15	–	–
COc1ccc(CC2c3c(Br)cccc3CCN2C)cc1OC (stereo not given)	10	–	–
COc1ccc(CC2c3cccc(Br)c3CC[N+]2(C)C)cc1OC (stereo not given)	29	25.4	4.9
COc1ccc(CC2c3cccc(Br)c3CCN2C)cc1OC (stereo not given)	1	–	–
COc1ccc(CC2c3c(Cl)cccc3CCN2C)cc1OC (stereo not given)	5	–	–
CCc1cccc2c1C(Cc1ccc(OC)c(OC)c1)N(C)CC2 (stereo not given)	2	–	–
COc1ccc(CC2c3c(C)cccc3CCN2C)cc1OC (stereo not given)	10	–	–
COc1ccc(CC2c3cccc(Cl)c3CC[N+]2(C)C)cc1OC (stereo not given)	27	39.6	7.6
COc1ccc(CC2c3sc(C)cc3CCN2C)cc1OC (stereo not given)	1	–	–
COc1ccc(CC2c3c(C)cccc3CC[N+]2(C)C)cc1OC.[I-] (stereo not given)	24	28.4	5.5
COc1ccc(CC2c3sccc3CCN2C)cc1OC (stereo not given)	2	–	–
